Measurements as given in ChEMBL document CHEMBL3393029, “Preactivated oxazaphosphorines designed for isophosphoramide mustard delivery as bulk form or nanoassemblies: synthesis and proof of concept” (J Med Chem, 2015).

Tests used:
Plasma [1] = assay: Drug metabolism in mouse plasma assessed as 4-HO-IFO level measured after 2 hrs by HPLC-MS/MS method; format: ADME, cell-free
Outline: (§1)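 Prodrugs, from acetonitrile stocks as bulk form or nano-assemblies, were incubated in mouse plasma at 37 °C for up to 24 h. 4-HO-IFO was trapped as its semicarbazone with semicarbazide (2 M in pH 7.4 buffer). It was quantified alongside the parent by isocratic C18 HPLC-ESI(+)-MS/MS with MRM, using hexamethyl phosphoramide as internal standard, over 50–5000 ng/mL. Results are given in ng/mL.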

A673 [2] = assay: Cytotoxicity against human A673 cells after 72 hrs by MTS assay; format: functional, cell-based; settings: A673, 72 h
Outline: (§2)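 Human Ewing sarcoma A673 and rhabdomyosarcoma RMS-1 cells were grown in DMEM or RPMI with 10% FCS, penicillin and streptomycin at 37 °C under 5% CO2. […] MTS was then added for 2–5 h and absorbance read at 490 nm. Six replicates per concentration; IC50 versus untreated cells.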

[3] = Cytotoxicity against human RMS1 cells after 72 hrs by MTS assay; format: functional, cell-based; settings: RMS1, 72 h; outline: as §2
Plasma [4] = assay: Drug metabolism in mouse plasma assessed as 4-HO-IFO level measured after 6 hrs by HPLC-MS/MS method; format: ADME, cell-free; outline: as §1
Plasma [5] = assay: Drug metabolism in mouse plasma assessed as 4-HO-IFO release measured after 2 hrs by HPLC-MS/MS method; format: ADME, cell-free; outline: as §1
Plasma [6] = assay: Drug metabolism in mouse plasma assessed as 4-HO-IFO release measured after 0.5 hrs by HPLC-MS/MS method; format: ADME, cell-free; outline: as §1
Plasma [7] = assay: Drug metabolism in mouse plasma assessed as 4-HO-IFO level measured after 2 to 24 hrs by HPLC-MS/MS method; format: ADME, cell-free; outline: as §1
KB = assay: Cytotoxicity against human KB cells; format: functional, cell-based
Outline: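 KB3.1 was one of 12 human lines tested with nano-assembly formulations. Cells were seeded, then exposed after 24 h to 0.1–200 µM in DMEM or RPMI with 10% FBS at 37 °C and 5% CO2 for 72 h. MTS was read at 490 nm after 2–5 h. Six replicates per concentration; IC50 relative to untreated cells.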

Plasma [8] = assay: Drug metabolism in mouse plasma assessed as 4-HO-IFO release measured after 4 hrs by HPLC-MS/MS method; format: ADME, cell-free; outline: as §1
A673 [9] = assay: Cytotoxicity against human A673 cells after 96 hrs by MTS assay; format: functional, cell-based; settings: A673, 96 h; outline: as §2
[10] = Cytotoxicity against human RMS1 cells after 96 hrs by MTS assay; format: functional, cell-based; settings: RMS1, 96 h; outline: as §2

Row | SMILES | Drug metabolism (Plasma [1]) | IC50 (A673 [2]) [µM] | IC50 [3] [µM] | Stability (Plasma [7]) | further results
1 | COC1CCOP(=O)(NCCCl)N1CCCl (mixture of isomers) | metabolite_detected | 1.5 | 3.8 | – | Drug metabolism (Plasma [4]): metabolite_detected; Drug metabolism (Plasma [5]): 1250 ng/mL
2 | CC(C)=CCC/C(C)=C/CC/C(C)=C/COC1CCOP(=O)(NCCCl)N1CCCl (mixture of isomers) | metabolite_detected | – | – | Stable | Drug metabolism (Plasma [6]): 700 ng/mL
3 | CO[C@H]1CCOP(=O)(NCCCl)N1CCCl (some centres not stated) | – | – | – | – | IC50 (KB): 22 µM
4 | CCCCCOC1CCOP(=O)(NCCCl)N1CCCl (mixture of isomers) | – | 17.7 | 5.3 | – | –
5 | CC(C)=CCC/C(C)=C/COC1CCOP(=O)(NCCCl)N1CCCl (mixture of isomers) | metabolite_detected | 25.3 | 9.3 | Stable | Drug metabolism (Plasma [8]): 350 ng/mL
6 | CC(C)CCCC(C)CCOC1CCOP(=O)(NCCCl)N1CCCl (configuration not stated) | metabolite_detected | – | – | Stable | Drug metabolism (Plasma [6]): 200 ng/mL; IC50 (A673 [9]): 24.5 µM; IC50 [10]: 11.3 µM
7 | CO[C@@H]1CCOP(=O)(NCCCl)N1CCCl (some centres not stated) | – | – | – | – | IC50 (KB): 20 µM
